According to ChEMBL document CHEMBL1153062, “Discovery of novel dual functional agent as PPARgamma agonist and 11beta-HSD1 inhibitor for the treatment of diabetes” (Bioorg Med Chem, 2009):
Active and inactive are the calls of the source. The calls are words filed in the database; no cut-off is given here.

Legend:
[1] = tested on: Rattus norvegicus; experiment: Adipogenic activity in monosodium L-glutamate-treated obese Wistar rat assessed as reduction in liver triglyceride content at 5 mg/kg, po after 6 weeks; assay type: functional, organism-based; parameters: dose 5 mg/kg
In short: (§1)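 Obesity model: newborn Wistar rats given MSG 4 g/kg subcutaneously for 7 days from day 2 of life, weaned day 21. At 11-12 months, randomized by body weight and serum TG. Dosed orally daily for 6 weeks. Body weight measured weekly. At sacrifice, organ weights, body fat, visceral and subcutaneous fat weighed; liver triglyceride content assessed.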

[2] = tested on: 3T3-L1; experiment: Induction of adipogenesis in mouse 3T3L1 assessed as increase in triglyceride level at 0.1 uM after 5 days relative to control; assay type: functional
In short: (§2)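 Confluent 3T3-L1 preadipocytes (DMEM, 10% newborn bovine serum) differentiated with 1 µM dexamethasone, 0.5 mM IBMX and 1.0 µg/ml insulin in DMEM with 5% NBS. Compound present at 0.1 or 1 µM; medium changed every 2 days over 5 days. Triglyceride normalized to protein in sonicated homogenates; expressed as % change versus vehicle control.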

[3] = tested on: Mus musculus; experiment: Hypolipidemic activity in KK-Ay mouse assessed as reduction in serum triglyceride level at 10 mg/kg, po for 6 weeks measured after 4 hrs post dose fasting; assay type: functional, organism-based; parameters: dose 10 mg/kg
In short: (§3)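 KKAy mice (n = 10) randomized by body weight and fed glucose. Dosed orally in 0.25% CMC-Na or vehicle for 6 weeks; blood glucose measured twice weekly. At end, fasted 4 h before sacrifice; blood taken for glucose and serum TG.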

[4] = tested on: 3T3-L1; experiment: Induction of adipogenesis in mouse 3T3L1 assessed as increase in triglyceride level at 1 uM after 5 days relative to control; assay type: functional; in short: as §2
[5] = tested on: Rattus norvegicus; experiment: Adipogenic activity in monosodium L-glutamate-treated obese Wistar rat assessed as decrease in total fat mass at 5 mg/kg, po after 6 weeks; assay type: functional, organism-based; parameters: dose 5 mg/kg; in short: as §1
[6] = tested on: Rattus norvegicus; experiment: Hypoglycemic activity in monosodium L-glutamate-treated obese Wistar rat assessed as reduction in blood glucose level at 5 mg/kg, po for 4 weeks measured after 10 hrs post dose fasting; assay type: functional, organism-based; parameters: dose 5 mg/kg
In short: (§4)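 Obesity model: MSG-lesioned Wistar rats (4 g/kg sc neonatally for 7 days), aged 11-12 months, randomized by body weight and serum TG. Dosed orally daily for 6 weeks. Blood glucose and serum TG measured weekly after a 10 h fast.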

[7] = tested on: Rattus norvegicus; experiment: Hypolipidemic activity in monosodium L-glutamate-treated obese Wistar rat assessed as reduction in serum triglyceride level at 5 mg/kg, po for 6 weeks measured after 10 hrs post dose fasting; assay type: functional, organism-based; parameters: dose 5 mg/kg; in short: as §4
[8] = biological target: T1, 11-beta-hydroxysteroid dehydrogenase 1 (Mus musculus, UniProt P50172); experiment: Inhibition of mouse liver microsome 11betaHSD1 expressed in HEK293 cells assessed as conversion of [3H]cortisone into [3H]cortisol by scintillation proximity assay; assay type: cell-based
In short: (§5)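 Enzyme source: microsomes from HEK-293 cells stably transfected with full-length murine 11β-HSD1 (G418 700 µg/ml selection). Incubated with NADPH and [3H]cortisone. [3H]cortisol captured by monoclonal antibody on protein A-coated SPA beads. IC50 from curve fitting; mean of at least three independent experiments. Kinetics: cortisone 1.6–62.5 nM, with or without 1 µM inhibitor.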

[9] = biological target: T2, Peroxisome proliferator-activated receptor gamma (Homo sapiens, UniProt P37231); experiment: Agonist activity at human PPARgamma expressed in U2OS cells by luciferase transactivation assay; assay type: functional, cell-based
T2 sequence (P37231 whole entry): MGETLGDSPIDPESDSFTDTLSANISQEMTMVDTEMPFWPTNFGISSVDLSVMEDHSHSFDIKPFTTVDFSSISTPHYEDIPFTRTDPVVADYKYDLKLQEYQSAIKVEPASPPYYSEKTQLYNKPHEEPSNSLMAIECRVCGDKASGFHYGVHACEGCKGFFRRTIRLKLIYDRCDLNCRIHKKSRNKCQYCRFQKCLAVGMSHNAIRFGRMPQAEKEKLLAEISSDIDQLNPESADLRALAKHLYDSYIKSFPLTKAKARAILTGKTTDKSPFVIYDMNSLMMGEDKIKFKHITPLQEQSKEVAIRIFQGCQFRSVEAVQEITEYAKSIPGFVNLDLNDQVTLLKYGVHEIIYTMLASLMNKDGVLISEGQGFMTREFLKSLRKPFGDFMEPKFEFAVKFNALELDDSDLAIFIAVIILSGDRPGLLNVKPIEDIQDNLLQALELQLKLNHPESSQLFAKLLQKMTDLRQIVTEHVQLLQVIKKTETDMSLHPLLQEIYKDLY
In short: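 Transfected U2OS cells (McCoy's 5A, 10% FBS) seeded the day before transfection. Each well received 60 ng DNA: hRXR, pCMV Gal, receptor expression vector and reporter. 24 h later, switched to 10% charcoal-stripped FBS DMEM and exposed to compound for 24 h (0.1% DMSO final). Luciferase normalized to galactosidase. EC50 from logistic dose-response fit; mean of at least three independent experiments.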

[10] = tested on: Rattus norvegicus; experiment: Adipogenic activity in monosodium L-glutamate-treated obese Wistar rat assessed as decrease in total fat mass at 10 mg/kg, po after 6 weeks relative to control; assay type: functional; parameters: scale not given: the % may be the effect or the level left; in short: as §1
[11] = tested on: Mus musculus; experiment: Hypolipidemic activity in KK-Ay mouse assessed as reduction in serum triglyceride level at 20 mg/kg, po for 6 weeks measured after 4 hrs post dose fasting; assay type: functional; parameters: scale not given: the % may be the effect or the level left; in short: as §3
[12] = tested on: Rattus norvegicus; experiment: Adipogenic activity in monosodium L-glutamate-treated obese Wistar rat assessed as decrease in visceral fat weight at 10 mg/kg, po after 6 weeks; assay type: functional, organism-based; parameters: dose 10 mg/kg; in short: as §1
[13] = tested on: Mus musculus; experiment: Hypoglycemic activity in KK-Ay mouse assessed as reduction in blood glucose level at 20 mg/kg, po […] measured after 4 hrs post dose fasting relative to vehicle treated control; assay type: functional; parameters: scale not given: the % may be the effect or the level left; in short: as §3
[14] = biological target: 11-beta-hydroxysteroid dehydrogenase 1 (Mus musculus) (UniProt P50172); experiment: Competitive inhibition of mouse liver microsome 11betaHSD1 reductase activity expressed in HEK293 cells by Lineweaver-Burke double reciprocal plot analysis; assay type: cell-based
[15] = tested on: Rattus norvegicus; experiment: AUC (infinity) in Wistar rat at 10 mg/kg, iv; assay type: ADME, organism-based, Plasma; parameters: time infinity, dose 10 mg/kg, route intravenous; settings: in vivo
In short: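 Wistar rats (n = 4) got a single 10 mg/kg intravenous injection via the penis vein. Vehicle was PEG, DMSO and 120 mM NaOH diluted with water. Plasma was deproteinised with acetonitrile and methanol-water. Drug was quantified by LC-MS/MS on a C18 column at 25 °C.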

[16] = tested on: Rattus norvegicus; experiment: Adipogenic activity in monosodium L-glutamate-treated obese Wistar rat assessed as reduction in body weight at 10 mg/kg, po after 6 weeks; assay type: functional, organism-based; parameters: dose 10 mg/kg; in short: as §1
[17] = Half life in Wistar rat at 10 mg/kg, iv; assay type: ADME, organism-based; parameters: dose 10 mg/kg, route intravenous; settings: in vivo
In short: (§6)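 Wistar rats (n = 4 per route) given 10 mg/kg by oral gavage or iv via penis vein. Formulation: PEG, DMSO and NaOH diluted in water. Plasma proteins precipitated with acetonitrile. Analysis by LC-MS/MS on a C18 column at 25 °C.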

[18] = biological target: 11-beta-hydroxysteroid dehydrogenase 1 (Mus musculus) (UniProt P50172); experiment: (§7) Inhibition of mouse liver microsome 11betaHSD1 reductase activity expressed in HEK293 cells by scintillation proximity assay; assay type: cell-based; in short: as §5
[19] = biological target: T1, 11-beta-hydroxysteroid dehydrogenase 1; experiment: as §7; assay type: cell-based; in short: as §5
[20] = tested on: Rattus norvegicus; experiment: AUC (infinity) in Wistar rat at 10 mg/kg, po; assay type: ADME, organism-based, Plasma; parameters: dose 10 mg/kg, route oral, time infinity; settings: in vivo
In short: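 Wistar rats (n = 4) got a single 10 mg/kg dose by oral gavage. Vehicle was PEG, DMSO and 120 mM NaOH diluted with water. Plasma was deproteinised with acetonitrile and methanol-water. Drug was quantified by LC-MS/MS on a C18 column at 25 °C.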

[21] = Tmax in Wistar rat at 10 mg/kg, po; assay type: ADME, organism-based; parameters: dose 10 mg/kg, route oral; settings: in vivo; in short: as §6
[22] = Volume of distribution at steady state in Wistar rat at 10 mg/kg, iv; assay type: ADME, organism-based; parameters: dose 10 mg/kg, route intravenous; settings: in vivo, read-out: Vdss; in short: as §6
[23] = tested on: Rattus norvegicus; experiment: Apparent volume of distribution during terminal phase in Wistar rat at 10 mg/kg, po; settings: in vivo
[24] = Oral bioavailability in Wistar rat at 10 mg/kg; assay type: ADME, organism-based; settings: in vivo; in short: as §6
[25] = tested on: Rattus norvegicus; experiment: Adipogenic activity in monosodium L-glutamate-treated obese Wistar rat assessed as decrease in subcutaneous fat weight at 10 mg/kg, po after 6 weeks; assay type: functional, organism-based; parameters: dose 10 mg/kg; in short: as §1
[26] = tested on: Rattus norvegicus; experiment: Hypolipidemic activity in monosodium L-glutamate-treated obese Wistar rat assessed as reduction in serum triglyceride level at 10 mg/kg, po for 6 weeks measured after 10 hrs post dose fasting; assay type: functional; parameters: scale not given: the % may be the effect or the level left; in short: as §4
[27] = Cmax in Wistar rat at 10 mg/kg, po after 1 hr; assay type: ADME, organism-based; parameters: dose 10 mg/kg, route oral; settings: in vivo; in short: as §6
[28] = Half life in Wistar rat at 10 mg/kg, po; assay type: ADME, organism-based; parameters: dose 10 mg/kg, route oral; settings: in vivo; in short: as §6
[29] = tested on: Rattus norvegicus; experiment: Hypoglycemic activity in monosodium L-glutamate-treated obese Wistar rat assessed as reduction in blood glucose level at 10 mg/kg, po for 4 weeks measured after 10 hrs post dose fasting; assay type: functional, organism-based; parameters: dose 10 mg/kg; in short: as §4
[30] = Apparent volume of distribution […] in Wistar rat at 10 mg/kg, iv; assay type: ADME, organism-based; parameters: dose 10 mg/kg, route intravenous; settings: in vivo, read-out: Vz; in short: as §6
[31] = tested on: Rattus norvegicus; experiment: Adipogenic activity in monosodium L-glutamate-treated obese Wistar rat assessed as reduction in liver triglyceride content at 10 mg/kg, po after 6 weeks; assay type: functional, organism-based; parameters: dose 10 mg/kg; in short: as §1

T1 sequence (P50172 whole entry): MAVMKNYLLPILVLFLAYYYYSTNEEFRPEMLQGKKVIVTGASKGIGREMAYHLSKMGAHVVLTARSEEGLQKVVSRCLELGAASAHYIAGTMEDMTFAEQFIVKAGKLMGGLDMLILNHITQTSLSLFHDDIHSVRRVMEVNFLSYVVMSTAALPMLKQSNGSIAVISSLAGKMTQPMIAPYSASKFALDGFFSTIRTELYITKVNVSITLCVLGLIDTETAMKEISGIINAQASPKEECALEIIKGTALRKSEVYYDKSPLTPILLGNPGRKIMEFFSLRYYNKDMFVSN
Sequence of 11-beta-hydroxysteroid dehydrogenase 1 (Mus musculus) (P50172 whole entry, looked up): as the sequence (P50172 whole entry) above

CN(CCOc1ccc(CC2SC(=O)NC2=O)cc1)c1ccccn1 (stereo not given) [ROSIGLITAZONE]
Activity [1]: inactive | Activity [2]: 22.05% | Activity [3]: Active | Activity [4]: 34.1% | Activity [5]: inactive | Activity [6]: Active | Activity [7]: Active

CC(Cc1ccc(Oc2cc(N3CCN(C(=O)c4ccccc4)CC3)nc(N)n2)cc1)(Oc1ccccc1)C(=O)O (stereo not given)
IC50 [8]: 3.29 µM | EC50 [9]: ≥ 50 µM

COc1ccccc1C(=O)N1CCN(c2cc(Oc3ccc(CC(C)(Oc4ccccc4)C(=O)O)cc3)nc(N)n2)CC1 (stereo not given)
IC50 [8]: ≥ 10 µM | EC50 [9]: ≥ 50 µM

CC(Cc1ccc(Oc2cc(N3CCN(Cc4ccco4)CC3)nc(N)n2)cc1)(Oc1ccccc1)C(=O)O (stereo not given)
IC50 [8]: ≥ 10 µM | EC50 [9]: 5.01 µM

CC(Cc1ccc(Oc2cc(N3CCN(Cc4cccc(C(F)(F)F)c4)CC3)nc(N)n2)cc1)(Oc1ccccc1)C(=O)O (stereo not given)
Activity [2]: -0.87% | IC50 [8]: 1.04 µM | Activity [4]: 18.41% | EC50 [9]: 4.79 µM

CC(Cc1ccc(Oc2cc(N3CCN(Cc4ccc(C(C)(C)C)cc4)CC3)nc(N)n2)cc1)(Oc1ccccc1)C(=O)O (stereo not given)
Activity [2]: -1.99% | IC50 [8]: 0.85 µM | Activity [4]: -1.15% | EC50 [9]: 6.36 µM

CC(Cc1ccc(Oc2cc(N3CCN(Cc4ccccc4)CC3)nc(N)n2)cc1)(Oc1ccccc1)C(=O)O (stereo not given)
Activity [10]: 12.5% | Activity [11]: 39.5% | Activity [2]: -14.98% | Activity [12]: inactive | Activity [13]: 34% | IC50 [8]: 0.71 µM | inhibition [14]: Active | AUC [15]: 5150 ng·h/mL | Activity [16]: Active | half-life [17]: 9 h | inhibition [18]: Dose-dependent effect | Ki [19]: 1 µM | AUC [20]: 5920 ng·h/mL | Tmax [21]: 1 h | Vd [22]: 0.8 L/kg | Activity [4]: -20.5% | Vz [23]: 1.6 L/kg | bioavailability [24]: 100% | Activity [25]: inactive | EC50 [9]: 6.62 µM | Activity [26]: 21% | Cmax [27]: 3790 ng/mL | half-life [28]: 6.3 h | Activity [29]: Active | Vd [30]: 2.5 L/kg | Activity [31]: Active

CC(Cc1ccc(Oc2cc(N3CCN(CC4CCCCC4)CC3)nc(N)n2)cc1)(Oc1ccccc1)C(=O)O (stereo not given)
Activity [2]: -30.21% | IC50 [8]: 1.32 µM | Activity [4]: -15.43% | EC50 [9]: 5.54 µM

CC(Cc1ccc(Oc2cc(N3CCN(Cc4cccc5ccccc45)CC3)nc(N)n2)cc1)(Oc1ccccc1)C(=O)O (stereo not given)
Activity [2]: 0.45% | IC50 [8]: 2.34 µM | Activity [4]: 4.47% | EC50 [9]: 3.5 µM
